Screens (PubChem BioAssay)
Sampled rows, rich in hits. Any-hit rate of the full collection: about 5.1%.
ERa coact inh = blocks coactivator binding to human estrogen receptor alpha; TR-FRET ER-alpha LBD / SRC-1 peptide, estradiol-bound; inhibition, % at 25.6 µM; 1.7% of 86,000 active; in the data active = inhibition above about 50%;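 note: 0% = receptor plus peptide control and 100% = peptide only without receptor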
ERb coact inh = ER-beta (human) coactivator binding inhibition. Q92731. TR-FRET ER-beta LBD / SRC1-Cy5 peptide binding; receptor agonist-loaded with 1 µM estradiol. inhibition, % at 25.6 µM. 1.3% of 86,000 active;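 active = compounds whose percent inhibition of the receptor-coactivator binding signal exceeds about 50% in the single-dose screen, limit read from the data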;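 note: 0% = receptor plus peptide wells without compound and 100% = peptide-only wells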
Target sequence (Q92731 whole entry, looked up, the tested form may be a part): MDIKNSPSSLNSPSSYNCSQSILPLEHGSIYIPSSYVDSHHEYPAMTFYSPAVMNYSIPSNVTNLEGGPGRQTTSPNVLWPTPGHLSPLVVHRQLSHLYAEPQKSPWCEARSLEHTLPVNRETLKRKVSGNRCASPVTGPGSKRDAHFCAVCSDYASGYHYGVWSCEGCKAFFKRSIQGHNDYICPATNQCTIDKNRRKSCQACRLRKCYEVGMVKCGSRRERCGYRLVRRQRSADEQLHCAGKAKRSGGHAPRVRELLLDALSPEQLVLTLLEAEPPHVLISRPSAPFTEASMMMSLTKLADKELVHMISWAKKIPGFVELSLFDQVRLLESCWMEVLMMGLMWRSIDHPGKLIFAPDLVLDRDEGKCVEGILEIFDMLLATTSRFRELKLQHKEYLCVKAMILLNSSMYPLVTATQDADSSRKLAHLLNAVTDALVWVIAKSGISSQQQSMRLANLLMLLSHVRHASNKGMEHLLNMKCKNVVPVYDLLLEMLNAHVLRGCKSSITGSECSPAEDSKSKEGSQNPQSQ
SF1 activator = activators of human nuclear receptor SF-1 | Q13285 | CHO-K1 Gal4-SF-1 LBD luciferase reporter; % increase over DMSO SF-1-specific signal | activation, % at 10 µM | 1.9% of 65,000 active | AID 522;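 active = activation above the mean activation of all tested compounds plus 3 SD, cut at about 50% in these data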
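Test system: CHO-K1 cells co-transfected with Gal4 DBD–human SF-1 LBD, 5xGal4 luciferase reporter. Quantity: 4,000 cells per well. Compound: 10 µM only. Incubation: compound added 1 h post-seeding, 20 h exposure at 37 °C, 5% CO2. Detection: SteadyLite luciferase luminescence. Replication: one test per compound.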
RORA act = RORA (human) activation; P35398; 1.5% of 65,000 active; CHO-K1 Gal4-RORA LBD luciferase reporter, luminescence; percent increase over mock-subtracted basal signal; activation, % at 10 µM; AID 560;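 active = activation above the mean of all tested compounds plus 3 SD, cut at about 49% in these data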;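 note: 0% = DMSO-treated RORA cells and 100% = added signal equal to DMSO minus mock-transfected cells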
ERa coact pot = enhances coactivator binding to human estrogen receptor alpha. P03372. TR-FRET ERalpha-LBD/SRC-Cy5 coactivator binding, 2 h; 100 = basal binding, no effect. coactivator binding (% of control), % at 25.6 µM. 1.3% of 86,000 active. AID 639; in the data active = activity above about 200%;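 note: binding measured in presence of low estradiol as agonist stimulus; 0% = peptide alone without receptor and 100% = receptor with peptide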
BAP1 inh = human BAP1 deubiquitinase inhibition | Q92560 | AID 436 | calls only at 20 µM | 0.48% of 72,000 active | recombinant BAP1, Ub-AMC hydrolysis fluorescence kinetic; hits give low values;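 active = activity remaining at or below 50% of control, provided the compound also passes the data quality filters; inactive = the rest, including low values that fail the filters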;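 note: 100% = DMSO wells rate and 0% = substrate alone blank rate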
An asterisk follows results filed as active; [ ] = remark or other dose.

Screening O=C(Nc1ccc2oc(-c3ccccc3F)nc2c1)c1cncc(Br)c1 returned ERa coact inh 54*, ERb coact inh 28, SF1 activator 37, RORA act 7, ERa coact pot 164 and BAP1 inh inactive.
CCC(C)(C)n1nnnc1C(c1cc2cc(C)cc(C)c2[nH]c1=O)N1CCN(Cc2ccc3c(c2)OCO3)CC1 (configuration not stated) was read as ERa coact inh 30, ERb coact inh 36 and ERa coact pot 227*[fluorescence artefact?].
For CCCCn1c(SCC(=O)Nc2cc(NC(=O)c3ccco3)ccc2C)nc2ccccc2c1=O the results were ERa coact inh 75*[fluorescence artefact?], ERb coact inh 58*[fluorescence artefact?], SF1 activator 5, RORA act -12 and ERa coact pot 122.
Screening Cc1ccc(-n2nc3cc(C)c(NC(=O)c4ccc(Br)cc4)cc3n2)cc1 returned BAP1 inh inactive.
CCOc1ccc(N=C2SC(C(=O)Nc3ccc(C(=O)O)cc3)CC(=O)N2C)cc1 (configuration not stated) was read as BAP1 inh inactive.
Screening O=c1oc2ccc3ccccc3c2cc1-c1nnc(-c2ccccc2)o1 returned ERa coact inh 65*[fluorescence artefact?], ERb coact inh 20, SF1 activator 47, RORA act 43, ERa coact pot 68 and BAP1 inh inactive.
For O=C(Nc1nc(-c2nc3ccccc3s2)cs1)C1CC1 the results were ERa coact inh 0, ERb coact inh -9, SF1 activator 29, RORA act 51*, ERa coact pot 101 and BAP1 inh inactive.
`Cc1ccccc1NC(=O)CSc1nc2c(c(-c3ccco3)c1C#N)CCCC2` gave ERa coact inh 24, ERb coact inh 16, SF1 activator 1, RORA act -2, ERa coact pot 290*[fluorescence artefact?] and BAP1 inh inactive.
CCOc1ccccc1C(=O)Nc1ccc(N2CCOCC2)cc1 was read as BAP1 inh inactive.
`O=C(Nc1ccccc1F)c1cc(F)ccc1[N+](=O)[O-]` gave BAP1 inh inactive.
COCc1nc(-c2ccc(-c3ccc(OC)cc3)nc2OC)no1 was read as ERa coact inh 1, ERb coact inh 1, SF1 activator 12, RORA act 49* and ERa coact pot 143.
N#C/C(C(=O)N1CCCCC1)=C1\Nc2ccccc2S1 was read as ERa coact inh -1, ERb coact inh 0, SF1 activator 50*, RORA act 30, ERa coact pot 101 and BAP1 inh inactive.
N#Cc1ccc(Oc2nc(C(N)=O)cc(-c3ccccc3)n2)cc1 was read as ERa coact inh 15, ERb coact inh -3 and ERa coact pot 100.
COc1ccc(Cl)cc1N1C(=O)C2C(c3ccccc3)OC3(C(=O)c4ccccc4C3=O)C2C1=O (configuration not stated) was read as BAP1 inh inactive.
`COc1cccc(NC(=O)c2ccc(NC(C)=O)cc2)c1` gave ERa coact inh 5, ERb coact inh -5 and ERa coact pot 105.
Screening COc1ccc(CC(=O)OCc2cc3ccccc3[nH]c2=O)cc1 returned ERa coact inh -3, ERb coact inh -4, SF1 activator -10, RORA act -13, ERa coact pot 94 and BAP1 inh inactive.
Screening O=C(OCC(=O)N1CCCC1)c1cncc(Br)c1 returned ERa coact inh -1, ERb coact inh 55*, SF1 activator 0, RORA act -17, ERa coact pot 101 and BAP1 inh inactive.
For Cc1cc(NC(=O)c2cc(-c3ccccn3)nc3ccccc23)no1 the results were ERa coact inh -7, ERb coact inh -13, SF1 activator -7, RORA act 8, ERa coact pot 88 and BAP1 inh inactive.
Screening Cc1ccc2cc(C#N)c(N3CCCN(S(=O)(=O)c4ccc(F)cc4)CC3)nc2c1 returned ERa coact inh 44, ERb coact inh 51*[fluorescence artefact?] and ERa coact pot 349*[fluorescence artefact?].
Screening O=C(COC(=O)CN1C(=O)c2ccccc2C1=O)Nc1ncc(Cl)cc1Cl returned ERa coact inh 60*[fluorescence artefact?], ERb coact inh 56*, SF1 activator 7, RORA act 7, ERa coact pot 54 and BAP1 inh inactive.
COc1ccc(OC)c(C(c2nnnn2Cc2ccccc2)N2CCC(C(N)=O)CC2)c1 (configuration not stated) was read as ERa coact inh -9, ERb coact inh 0, SF1 activator 4, RORA act 4, ERa coact pot 113 and BAP1 inh inactive.
For N#Cc1c(-c2ccc(Br)cc2)nc2n(c1=O)CCCS2 the results were ERa coact inh 10, ERb coact inh 17 and ERa coact pot 239*.
`O=C(CSc1nnc(CN2C(=O)c3cccc4cccc(c34)C2=O)n1-c1ccccc1)NCc1ccco1` gave BAP1 inh inactive.
`O=C(O)c1cc2sccc2s1` gave ERa coact inh 1, ERb coact inh 59*, SF1 activator 7, RORA act 1, ERa coact pot 107 and BAP1 inh inactive.
`Cc1ccccc1C(=O)Nc1ccc(Br)cn1` gave ERa coact inh -5, ERb coact inh -2, SF1 activator 82*, RORA act 67*, ERa coact pot 204* and BAP1 inh inactive.
For CCCCNC(=O)NC1(C(F)(F)F)Oc2ccccc2O1 the results were ERa coact inh -5, ERb coact inh 1 and ERa coact pot 103.
For O=C(NCCCN1CCCC1)c1ccc(CS(=O)(=O)c2ccc(Br)cc2)o1 the results were ERa coact inh 14, ERb coact inh 0, SF1 activator -1, RORA act -12, ERa coact pot 99 and BAP1 inh inactive.
CCOc1ccccc1-c1nc(-c2cccc(Br)c2)no1 was read as ERa coact inh -2, ERb coact inh -6 and ERa coact pot 113.
c1cc(-c2nc3ccccc3o2)nc(-c2nc3ccccc3o2)c1 was read as ERa coact inh 12, ERb coact inh 29, SF1 activator -6, RORA act -13, ERa coact pot 248* and BAP1 inh inactive.
`CC(C)c1ccc(NC(=O)c2cccnc2)cc1` gave ERa coact inh -6, ERb coact inh -7, SF1 activator 34, RORA act 69*, ERa coact pot 124 and BAP1 inh inactive.
`Cn1c(CCNC(=O)c2ccco2)nc2cc(NC(=O)C3CCCCC3)ccc21` gave ERa coact inh 4, ERb coact inh -6, SF1 activator 10, RORA act 3, ERa coact pot 123 and BAP1 inh inactive.
`Cc1cc(S(=O)(=O)N(Cc2ccccc2)Cc2ccc(N(C)C)cc2)ccc1-n1cnnn1` gave ERa coact inh 14, ERb coact inh 14, SF1 activator -3, RORA act -22 and ERa coact pot 211*.
